# Measurements from different studies.
# pIC50: −log10 of the molar value.
# Cell line: HeLa
# Read-out: cell growth or viability
Structure (SMILES),technique,time,measurement,value
C(C#CC1CC1)#CC1CC1,MTT,24 h,IC50,14.5 µg/mL
c1cnc2c(c1)ccc1cccnc12,MTT,48 h,pIC50,< 4.30
CC1(C)SC2C(NC(=O)C(NC(=O)C3=C(O)C(Cc4ccc(O)cc4)NC3=O)c3ccccc3)C(=O)N2C1C(=O)O (stereo not drawn),ATP luminescence,48 h,IC50,93.5 µg/mL
NCCOc1cc(C(=O)Nc2cc(OCCN)c3ccccc3n2)nc(C(=O)Nc2cc(OCCN)c3ccccc3n2)c1,ATP luminescence,72 h,pIC50,5.60
COc1cccc2c1C(=O)c1c(O)c3c(c(O)c1C2=O)C[C@@](O)(C(=O)CO)C[C@@H]3O[C@H]1C[C@H](N)[C@H](O)[C@H](C)O1,MTT,72 h,pIC50,5.44
C#CCOc1ccc(C(=O)c2cccc(NC(=O)CCc3cccc4c3B(O)OC4)c2)cc1,ATP luminescence,72 h,pIC50,5.88
COc1ccccc1C(=O)c1cc2c(-c3ccccc3)c(OC)ccc2o1,,,pIC50,< 4.30
COc1ccc(OC)c(-c2c(C(=O)c3cc(OC)c(OC)c(OC)c3)sc3ccccc23)c1,MTT,72 h,pIC50,< 5.00
Cc1c(O)c(=O)ccn1-c1cccc(C(=O)O)c1,MTT,72 h,pIC50,3.22
COc1cccc(C(=O)c2cc3c(-c4ccccc4)c(OC)ccc3o2)c1,,,pIC50,5.27
O=C(O)CN1c2ccccc2Sc2ccccc21,MTS,,pIC50,4.88
COc1ccnc(-c2cc(OC)ccn2)c1,MTT,48 h,pIC50,< 4.30
COc1cccc(C(=O)O[C@@H]2CN3Cc4c(cc5c(c4OC)OCO5)[C@@]24C=C[C@H](OC)C[C@@H]34)c1,WST-1,48 h,pIC50,< 5.00
CN(C)CCOc1cc(NC(=O)c2cc(Cl)cc(C(=O)Nc3cc(OCCN(C)C)c4ccccc4n3)n2)nc2ccccc12,ATP luminescence,72 h,pIC50,5.49
COc1cccc2c1C(=O)c1c(O)c3c(c(O)c1C2=O)C[C@@](O)(C(=O)CO)C[C@@H]3O[C@H]1C[C@H](N)[C@H](O)[C@H](C)O1,MTT,48 h,pIC50,6.74
Brc1ccc(C#CC#Cc2ccc(Br)cc2)cc1,MTT,24 h,IC50,16.3 µg/mL
CC1CS(=O)(=O)CCN1/N=C/c1ccc([N+](=O)[O-])o1 (stereo not drawn),,,pIC50,4.37
COC(=O)CN=c1scc(-c2ccccc2)n1-c1ccc(Cl)cc1,MTT,72 h,pIC50,4.77
COc1cc(C)cc2oc(-c3cccc(Br)c3)cc(=O)c12,MTT,48 h,pIC50,4.48
c1ccc(-c2ccccn2)nc1,MTT,48 h,pIC50,< 4.30
CC(=O)O[C@H](C)C(=O)CCCCCCC(=O)Nc1ccccc1,XTT,,pIC50,< 4.30
COc1cc(C)cc2oc(-c3ccc(C(F)(F)F)cc3)cc(=O)c12,MTT,48 h,pIC50,< 4.00
C(C#Cc1ccccc1)#Cc1ccccc1,MTT,24 h,IC50,3.77 µg/mL
COc1cc(OC)c2c(=O)cc(-c3ccc(C(F)(F)F)cc3)oc2c1-c1c(OC)cc(OC)c2c(=O)cc(-c3ccc(C(F)(F)F)cc3)oc12,MTT,48 h,pIC50,< 4.00
COc1ccc(C(=O)c2cc3c(-c4ccccc4)c(OC)ccc3o2)cc1,,,pIC50,5.89
COC(=O)CN=c1scc(-c2ccccc2)n1-c1ccccc1[N+](=O)[O-],MTT,,pIC50,5.22
COc1cc(OC)c2c(=O)cc(-c3ccccc3)oc2c1-c1c(OC)cc(OC)c2c(=O)cc(-c3ccccc3)oc12,MTT,48 h,pIC50,4.66
CCN1CCN(C(=O)N[C@@H](C(=O)N[C@@H]2C(=O)N3[C@@H]2SC(C)(C)[C@@H]3C(=O)O)c2ccccc2)C(=O)C1=O,ATP luminescence,48 h,IC50,68.2 µg/mL
C#CCOc1ccc(C(=O)c2ccc(-c3cccc(NC(=O)CCc4cccc5c4B(O)OC5)c3)cc2)cc1,ATP luminescence,72 h,pIC50,5.36
CC(C)(C)Oc1ccc(CC2NC(=O)C(C(=O)NC(C(=O)NC3C(=O)N4C3SC(C)(C)C4C(=O)O)c3ccccc3)=C2O)cc1 (stereo not drawn),ATP luminescence,48 h,IC50,59.3 µg/mL
COc1cc(C)cc2oc(-c3ccc(N(C)C)cc3)cc(=O)c12,MTT,48 h,pIC50,4.62
CC1(C)SC2C(NC(=O)C(NC(=O)C3=C(O)C(c4ccccc4)NC3=O)c3ccccc3)C(=O)N2C1C(=O)O (stereo not drawn),ATP luminescence,48 h,IC50,47.6 µg/mL
COc1cc(C)c(-c2c(C)cc(OC)c3c(=O)cc(-c4ccccc4)oc23)c2oc(-c3ccccc3)cc(=O)c12,MTT,48 h,pIC50,4.93
C[C@@H](O)C(=O)CCCCC[C@@H]1NC(=O)[C@H]2CCCN2C(=O)[C@H](Cc2ccccc2)NC(=O)C(C)(C)NC1=O,XTT,,pIC50,6.77
O=C(Nc1cc(OCCN2CCCC2)c2ccccc2n1)c1cc(OCCN2CCCC2)cc(C(=O)Nc2cc(OCCN3CCCC3)c3ccccc3n2)n1,ATP luminescence,72 h,pIC50,5.64
CC(C)C1NC(=O)C(C(=O)NC(C(=O)NC2C(=O)N3C2SC(C)(C)C3C(=O)O)c2ccccc2)=C1O (stereo not drawn),ATP luminescence,48 h,IC50,59 µg/mL
COc1ccc(C(=O)O[C@@H]2CN3Cc4c(cc5c(c4OC)OCO5)[C@@]24C=C[C@H](OC)C[C@@H]34)cc1,WST-1,48 h,pIC50,< 5.00
NCCCOc1cc(NC(=O)c2cccc(C(=O)Nc3cc(OCCCN)c4ccccc4n3)n2)nc2ccccc12,ATP luminescence,72 h,pIC50,5.85
CCCC#CC#CCCC,MTT,24 h,IC50,105 µg/mL
CC1NC(=O)C(C(=O)NC(C(=O)NC2C(=O)N3C2SC(C)(C)C3C(=O)O)c2ccccc2)=C1O (stereo not drawn),ATP luminescence,48 h,IC50,106 µg/mL
C#CCOc1cc(C(=O)Nc2cc(OCCCN)c3ccccc3n2)nc(C(=O)Nc2cc(OCCCN)c3ccccc3n2)c1,ATP luminescence,72 h,pIC50,5.44
COc1ccc(-c2cc(=O)c3c(OC)cc(OC)c(-c4c(OC)cc(OC)c5c(=O)cc(-c6ccc(OC)cc6)oc45)c3o2)cc1,MTT,48 h,pIC50,4.40
NCCCOc1cc(NC(=O)c2cc(OCc3c[nH]nn3)cc(C(=O)Nc3cc(OCCCN)c4ccccc4n3)n2)nc2ccccc12,ATP luminescence,72 h,pIC50,< 4.40
COc1ccc(-c2cc(=O)c3c(OC)cc(C)c(-c4c(C)cc(OC)c5c(=O)cc(-c6ccc(OC)cc6)oc45)c3o2)cc1,MTT,48 h,pIC50,4.38
O=C(c1ccccc1)c1cc2c(-c3ccccc3)c(O)ccc2o1,,,pIC50,4.46
